The list is not random: actives were taken first. Their share in the collection is about 3%.
SR-BI DiI-HDL act: enhances SR-BI lipid uptake from DiI-HDL; CHO ldlA[mSR-BI] cells, DiI-HDL uptake fluorescence, 3 h; 100 = double the neutral-control signal; activation, % at 12.5 µM; 320,000 tested, 0.096% active; AID 504775;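 active = mean replicate activation of at least 60% and every replicate at or above 60%; inconclusive = mean or all-replicate condition met, but not both; inactive = mean below 60% and not all replicates reaching 60%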;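 note: 0% = median plate neutral-control signal and 100% = twice that signal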
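Assay system: CHO ldlA[mSR-BI] cells, LDL receptor-null, SR-BI overexpressing; medium: Ham's F12 with 0.5% BSA, HEPES 25 mM, pH 7.4; also added: DiI-HDL 10 µg/mL; timing: 3 h uptake period with compound, 37 °C; signal: DiI fluorescence, bottom read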
ANO1 activ: mouse TMEM16A channel activation, primary screen. HEK293 TMEM16A/YFP-H148Q/I152L, iodide quench fluorescence; active compounds read low. B-score at 10 µM. 340,000 tested, 0.3% active;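 active = fluorescence-ratio B-score plate-corrected deviation score at least 3 library SD below zero, with starting fluorescence score within 5 deviations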;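 note: channel opened by trigger with iodide after compound preincubation; score built on the fluorescence ratio of max minus min over baseline; more negative score means more quench and so TMEM16A activation or potentiation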
Kir21 inh: blocks the mouse Kir2.1 inward-rectifier potassium channel | P35561 | HEK293-Kir2.1, FluxOR thallium flux fluorescence; active compounds read low | B-score at 10 µM | 310,000 tested, 0.85% active | AID 1672;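 active = fluorescence ratio B-score at or below minus 3 SD of library scores, with starting-brightness B-score within 2 SD, cut at about -4.2 in these data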;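 note: channel flux triggered by added potassium and thallium sulfate stimulus; B-score of peak minus minimum fluorescence over baseline after thallium stimulus; more negative B-score means stronger Kir2.1 block with less thallium influx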
SR-BI HDL uptake: blocks mouse SR-BI lipid uptake from DiI-HDL; inhibition, % at 12.5 µM; 320,000 tested, 0.96% active; ldlA[mSR-BI] CHO cells, DiI-HDL uptake fluorescence, 3 h;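 active = mean replicate inhibition of at least 70% and a set share of replicates each scoring 70 or more; inconclusive = meets just one of the two criteria; inactive = fails both criteria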;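 note: 0% = median of neutral control wells and 100% = median of positive control wells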
Target sequence (Q61009 whole entry, looked up): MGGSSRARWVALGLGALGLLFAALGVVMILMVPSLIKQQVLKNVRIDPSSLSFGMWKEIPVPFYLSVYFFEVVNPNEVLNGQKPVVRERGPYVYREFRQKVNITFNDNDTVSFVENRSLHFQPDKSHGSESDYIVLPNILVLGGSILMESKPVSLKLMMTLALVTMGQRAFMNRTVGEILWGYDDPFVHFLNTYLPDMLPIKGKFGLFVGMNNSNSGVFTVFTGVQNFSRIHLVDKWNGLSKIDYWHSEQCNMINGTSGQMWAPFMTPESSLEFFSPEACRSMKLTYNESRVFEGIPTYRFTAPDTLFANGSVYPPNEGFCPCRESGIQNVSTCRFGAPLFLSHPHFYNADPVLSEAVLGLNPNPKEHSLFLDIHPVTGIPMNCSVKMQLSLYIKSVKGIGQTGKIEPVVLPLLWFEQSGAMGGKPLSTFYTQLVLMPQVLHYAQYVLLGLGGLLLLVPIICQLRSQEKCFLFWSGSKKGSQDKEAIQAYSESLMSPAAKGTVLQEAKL
TMEM16A inh: inhibitors of mouse TMEM16A calcium-activated chloride channel. AID 588511. normalized B-score (activity score, 25-100; higher = stronger inhibition) at 10 µM. 310,000 tested, 1.2% active. HEK293 TMEM16A/YFP iodide influx fluorescence, ionomycin;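 active = ratio plate-corrected score three or more library SD toward inhibition, starting fluorescence score within five deviations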;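 note: score derived from kinetic fluorescence span divided by baseline fluorescence per well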
DNA FID counter: displaces DNA intercalator in HCV helicase counter-screen | DNA fluorescent intercalator displacement, fluorescence | inhibition, % at 7.9 µM | 290,000 tested, 0.17% active | AID 1845; in the data active = inhibition above about 37%;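 note: 0% = vehicle and 100% = reference compound; higher means more ethidium bromide displaced from hairpin DNA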
* = called active by the depositor; i = inactive; ? = inconclusive; nt = not tested or not shown.

SMILES | SR-BI DiI-HDL act | ANO1 activ | Kir21 inh | SR-BI HDL uptake | TMEM16A inh | DNA FID counter
COc1ccccc1NC(=O)CN1CCN(CC(=O)Nc2ccc(OC)c(OC)c2)CC1 | -34.7 | nt | -1.62 | 34.7 | i | -20.3
C/C(CCc1ccc2c(c1)OCO2)=N\NC(=S)NC(C)C | -76.8 | i | -0.03 | 76.8* | i | -5.2
CN(C(=O)COc1ccccc1C(=O)NCCOc1ccccc1)c1ccccc1 | -4.1 | i | -7.51* | 4.1 | 25* | -39.0
Cc1cc(Oc2ccc(=O)n(C)n2)nc(Oc2ccc(=O)n(C)n2)n1 | 81.9* | i | 0.35 | -81.9 | i | -1.7
COc1ccc(CCn2c(=O)[nH]c3cc(C(=O)N4CCN(c5ccccn5)CC4)ccc3c2=O)cc1OC | -80.6 | i | 0.14 | 80.6* | i | -2.9
O=C(N/N=C/c1c(O)ccc2ccccc12)c1ccc[n+](CCO)c1 | -36.8 | i | 0.92 | 36.8 | i | 12.8
O=C(NC1CCN(c2ncccn2)CC1)c1ccccc1Cl | nt | i | 0.91 | nt | i | -7.0
O=C(NC(c1cccnc1)C(F)(F)F)c1cc(COc2ccc3c(c2)CCCC3)on1 (configuration not stated) | -32.0 | i | -0.63 | 32.0 | 25* | -40.6
CCN(C(=O)c1cc(S(=O)(=O)N2CCOCC2)cn1C)c1cccc(C)c1 | 8.7 | i | -0.14 | -8.7 | 100* | -9.8
Cc1ccc(-c2nnc(N3CCN(C(=O)COc4cccc(C)c4)CC3)c3ccccc23)cc1 | -63.9 | i | -0.83 | 63.9 | i | -40.4
Cc1cc(C)nc(SCc2nnc(SCC(=O)Nc3nc(-c4ccccc4)cs3)n2C)n1 | -69.4 | i | 0.43 | 69.4 | i | -3.7
OC(CNCc1ccccc1F)COc1cccc2ccccc12 (configuration not stated) | nt | i | -6.86* | nt | i | 13.5
Cc1[nH]c(=O)nc(NN=Cc2ccc(Cl)cc2)c1C(=O)Nc1ccc(Cl)cc1 | -48.9 | i | nt | 48.9 | nt | nt
COc1cccc(Nc2nc(-c3ccc(O)cc3)cs2)c1 | -57.6 | i | -0.01 | 57.6 | i | 2.1
O=C(NNC(=O)c1cc(Cl)ccc1O)c1ccc(NS(=O)(=O)c2cccs2)cc1 | -119.3 | i | 0.42 | 119.2* | i | nt
O=C1c2cccc3cccc(c23)C(=O)N1CC1CCN(CC(O)COCc2ccc3c(c2)OCO3)CC1 (configuration not stated) | -70.3 | i | -4.12 | 70.2* | i | 28.7
CN(CCCC(=O)Nc1ccc(OC(F)F)cc1)S(=O)(=O)c1ccc(F)cc1 | 5.2 | i | 1.67 | -5.2 | i | -14.9
CC(NC(=O)/C(C#N)=C/c1ccco1)c1ccccc1 (configuration not stated) | 10.2 | i | 0 | -10.2 | i | 30.3
Cc1cccc(NCc2nc(SCC(=O)Nc3ccccc3Br)n[nH]2)c1 | 8.8 | i | -5.02* | -8.8 | i | -14.7
COc1cc(/C=N/O)cc(Br)c1OC | 8.1 | i | 4.96 | -8.1 | i | 0.9
CCOC(=O)COc1ccc(S(=O)(=O)Nc2ccc(C)cc2)cc1 | 30.9 | i | -1.05 | -30.9 | i | -18.9
COc1ccc(-c2cc(C(=O)Nc3ccccc3O)c3ccccc3n2)cc1OC | -29.6 | i | -1.45 | 29.6 | i | -28.0
COc1ccccc1N(C(=O)CNC(=O)c1ccco1)C(C(=O)NC1CCCCC1)c1ccncc1 (configuration not stated) | 5.0 | i | -0.15 | -5.0 | i | -34.8
COc1ccc(NC(=O)c2cc(-c3ccc(C)o3)nc3ccccc23)cc1OC | -83.0 | i | nt | 83.0* | i | -12.8
CN(CC(=O)Nc1cc(S(=O)(=O)N2CCCCCC2)ccc1Cl)Cc1ccc2c(c1)OCO2 | -60.9 | -13.5* | nt | 60.9 | nt | nt
SMILES | SR-BI DiI-HDL act | ANO1 activ | Kir21 inh | SR-BI HDL uptake | TMEM16A inh | DNA FID counter
CN(C)CCCNc1ncnc2oc(-c3ccccc3)c(-c3ccccc3)c12 | -5.7 | i | -4.6* | 5.7 | i | 13.3
COc1ccccc1NC(=O)C(C)OC(=O)CCNS(=O)(=O)c1cccc(C(F)(F)F)c1 (configuration not stated) | 14.2 | i | nt | -14.2 | nt | nt
CC(=O)c1ccc(S(=O)(=O)Nc2ccc(C(=O)NCCCn3ccnc3)cc2)cc1 | 30.8 | i | nt | -30.8 | nt | nt
O=C(Nc1cc(S(=O)(=O)Nc2ccccc2Cl)ccc1O)c1ccc(F)cc1F | -1.3 | i | nt | 1.3 | nt | nt
O=C(CCC(=O)N1CCN(S(=O)(=O)c2ccc(Cl)cc2)CC1)NCc1ccccc1 | 5.4 | i | -0.91 | -5.4 | i | -11.9
CCCCOc1ccc(N=Cc2ccc[nH]2)cc1 | -4.4 | i | 0.11 | 4.4 | i | -0.8
O=C(CNC1CCCCC1)Nc1ccc(Cl)cc1 | -17.7 | i | 1.82 | 17.7 | i | -3.3
CCC(CO)Oc1cc(NC(=O)c2cccc([N+](=O)[O-])c2)c2ncn(C(C)C)c2c1 (configuration not stated) | -75.5 | i | nt | 75.5* | nt | nt
COCCCN(Cc1ccco1)C(=O)Cn1ncc2c(=O)oc3ccc(C)cc3c21 | -0.2 | i | -0.05 | 0.2 | i | -28.6
CCN(CC)S(=O)(=O)c1ccc(Cl)c(NC(=S)NC(=O)C2CCCC2)c1 | -71.1 | i | nt | 71.1* | nt | nt
CCNc1oc(-c2cccc3ccccc23)nc1C#N | -24.1 | i | -0.04 | 24.1 | i | -1.3
COc1ccc2sc(-c3ccc(SC)cc3)c(-c3ccc(O)cc3)c2c1 | -75.9 | i | nt | 75.9* | nt | nt
NCCc1c(-c2ccccc2)n(-c2ccccc2)c2ccccc12 | -3.9 | i | -15.1* | 3.9 | nt | 19.7
CC(=O)Nc1ccc(S(=O)(=O)NCC2CCCO2)cc1 (configuration not stated) | 2.2 | i | -0.96 | -2.2 | i | nt
CC(C)(C)OC(=O)NCCCCCc1nnc(SCc2cccc(F)c2)o1 | 11.2 | i | -1.28 | -11.2 | 25* | -46.5
COc1cc(NC(=O)c2ccc(OCc3c(C)noc3C)c(OC)c2)cc(OC)c1 | -86.5 | i | nt | 86.5* | nt | nt
Cc1ccc(-c2cc(C(F)F)n3ncc(C(=O)N4CCN(c5ccccn5)CC4)c3n2)cc1 | -77.1 | i | 2.13 | 77.9* | i | -16.6

Screening data (PubChem)
